In the library only some 0.72% were active in any assay of this set; here they are far more common.
mIAP block = inhibitors of mouse IAP, primary screen, biochemical, luminescence, uHTS. inhibition, % at 10 µM. intestinal alkaline phosphatase [Mus musculus]. 330,000 compounds, 0.2% hits. purified mouse IAP, CDP-Star luminescence, 30 min;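 active = inhibition of at least 40% at 10 µM in the primary screen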
bIAP activator = bovine intestinal alkaline phosphatase activators, primary screen, biochemical, bovine IAP, CDP-star luminescence. AID 1016, 2008. purified bovine IAP, 30 min; hits give high values; fold of DMSO-control signal, blank-subtracted. activation factor at 20 µM. 200,000 compounds, 0.17% hits;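 active = activation factor of 2 or more at 20 µM, a signal rise over negative controls twice the positive control's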
mIAP activ = activators of mouse IAP, primary screen, biochemical, luminescence, uHTS. intestinal alkaline phosphatase [Mus musculus]. muIAP, CDP-Star luminescence, 30 min; hits give high values; 1 = vehicle-only enzyme signal, 0 = enzyme-free wells. activation factor at 10 µM. 330,000 compounds, 0.24% hits;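 active = activation factor of at least 2 at 20 µM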
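System: mouse IAP enzyme. Reagent: CDP-Star chemiluminescent phosphatase substrate. Benchmarks: DMSO wells, no-enzyme wells. Times: 30 min enzyme-substrate-compound incubation at room temperature. Detection: luminescence from enzymatic CDP-Star hydrolysis. Doses: test compounds delivered from DMSO solution.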
hIAP block = human IAP inhibitors, primary screen, biochemical, luminescence, uHTS. Intestinal-type alkaline phosphatase (Homo sapiens), P09923. purified IAP, CDP-Star luminescence, 30 min. inhibition, % at 10 µM. 330,000 compounds, 0.12% hits. AID 2544, 2010;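 active = inhibition reaching a set limit with compound at 10 µM in the primary screen, cut at about 35% in these data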
Target sequence (P09923 whole entry, looked up): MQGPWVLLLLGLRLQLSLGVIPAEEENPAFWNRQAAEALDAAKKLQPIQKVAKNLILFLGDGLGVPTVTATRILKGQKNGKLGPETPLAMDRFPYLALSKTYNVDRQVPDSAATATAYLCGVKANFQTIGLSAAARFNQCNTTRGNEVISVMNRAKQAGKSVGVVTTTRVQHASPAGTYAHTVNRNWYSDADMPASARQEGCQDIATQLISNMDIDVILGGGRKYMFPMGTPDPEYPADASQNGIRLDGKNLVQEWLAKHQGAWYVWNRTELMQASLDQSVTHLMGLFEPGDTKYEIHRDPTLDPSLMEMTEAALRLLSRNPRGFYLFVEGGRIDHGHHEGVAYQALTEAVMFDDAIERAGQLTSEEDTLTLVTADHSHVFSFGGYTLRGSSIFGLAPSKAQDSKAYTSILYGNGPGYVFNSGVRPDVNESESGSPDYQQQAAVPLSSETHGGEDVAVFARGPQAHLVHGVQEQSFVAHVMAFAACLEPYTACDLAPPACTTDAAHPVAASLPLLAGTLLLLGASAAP
hIAP act = human IAP activators, primary screen, biochemical, luminescence, uHTS; Intestinal-type alkaline phosphatase (Homo sapiens), P09923; purified human IAP, CDP-Star luminescence, 30 min; hits give high values; 1 = vehicle-only enzyme, 0 = enzyme-free background; activation factor at 10 µM; 330,000 compounds, 0.16% hits;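 active = activation factor of the enzyme at least 2-fold when tested at 20 µM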
bIAP inh = bovine intestinal alkaline phosphatase inhibitors, primary screen, selectivity assay for TNAP inhibitor project, biochemical, bovine IAP, CDP-star luminescence | alkaline phosphatase, intestinal [Bos taurus] | purified bovine IAP, 30 min | inhibition, % at 20 µM | 190,000 tested, under 10 active;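 active = over 50% inhibition of intestinal alkaline phosphatase at 20 µM in the single-dose screen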
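Assay system – bovine IAP enzyme · Quantity – bovine IAP at 1/65,000,000 final dilution · Detection – CDP-star luminescence signal · Times – 30 min reaction at room temperature · Also added – CDP-star substrate at 30 µM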
mIAP inh confirm = inhibitors of mouse IAP, confirmation, biochemical, luminescence, single concentration | inhibition, % at 10 µM | AID 434971, 2010 | purified mouse IAP, CDP-Star luminescence, 30 min | shares compounds with mIAP block | 11,000 compounds, 4.7% hits;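 active = inhibition of at least 40% at 10 µM in either of the two replicates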
Numbers stand for hits; n = inactive; x = no result given.

SMILES | mIAP block | bIAP activator | mIAP activ | hIAP block | hIAP act | bIAP inh | mIAP inh confirm
C#CCOCCOCCOCCNc1nc(N2CCN(C(=O)CCCCCCCCCCNC(=O)[C@H](CCCCN)n3cc(CCCC(=O)O)nn3)CC2)nc(N2CCN(C(=O)CCCCCCCCCCNC(=O)[C@H](CCCN=C(N)N)n3cc(C[C@@H](C)CC)nn3)CC2)n1 | n | x | 2.2 | n | n | x | n
Cc1ccccc1-c1cn(-c2ccccc2)c(=S)[nH]1 | n | x | n | n | n | x | x
CCc1ccc(S(=O)(=O)Nc2nnc(N)s2)cc1 | n | x | n | n | n | x | x
O=C(/C=C/c1ccco1)NC(=S)Nc1cccc(C(=O)O)c1 | 48 | x | n | n | n | x | 63
c1ccc(CC2=NCCN2)cc1 | n | n | n | n | n | n | x
Cc1cc(NC(=O)Nc2cccc(Cl)c2)n(-c2ccccn2)n1 | n | x | n | n | n | x | x
O=C(Nc1cccc2cccnc12)c1ccc2c(c1)OCCO2 | n | n | n | n | n | n | x
CCOc1cc(N2CCOCC2)c(OCC)cc1NC(=O)c1nn(CC)c(=O)c2ccccc12 | n | x | n | n | n | x | x
Cc1nonc1C(=O)N/N=C/c1ccc(O)c(O)c1 | 42.1 | n | n | n | n | n | 41.0
Cc1ccc(NC(=O)NCC2CCN(Cc3cccc(Cl)c3)CC2)cc1Cl | n | n | 4.21 | n | n | n | n
C=CC[C@@H](CC(=O)N[C@H](CO)Cc1ccccc1)C(=O)NC[C@H](OC(=O)[C@@H](CC=C)Cc1ccc(F)cc1)c1ccccc1 | n | x | n | n | n | x | x
Cc1ccc(S(=O)(=O)/N=C2/NC(=O)/C(=C\c3cc(Br)cc(Br)c3O)S2)cc1 | 43 | x | n | n | n | x | 49
COc1ccc(CC(=O)NCC(=O)N/N=C/c2sccc2C)cc1 | n | x | n | n | n | x | x
O=C(Nc1ccc(Br)cc1)c1cc(-c2ccncc2)nc2ccccc12 | n | x | n | n | n | x | x
C[C@@H]1CN([C@@H](C)CO)C(=O)Cc2cc(NS(=O)(=O)c3ccccc3)ccc2O[C@H]1CN(C)S(C)(=O)=O | n | x | n | n | n | x | x
CCOC(=O)Cc1nnc2c(Nc3ccc(Cl)cc3)nc3nonc3n12 | n | n | n | n | n | n | 37.0
NC(=O)c1ccc(N2CCNC(=O)C2)c([N+](=O)[O-])c1 | n | x | n | n | n | x | x
Cc1cccc(NC(=O)Nc2cc(C)cc(C)n2)c1 | n | n | n | n | n | n | x
COc1cccc(NC(=O)Nc2ccc(C)c(Cl)c2)c1 | n | n | 4.09 | n | n | n | n
O=C(NCc1ccc2c(c1)OCO2)c1cc2c(s1)CSC2 | 44.9 | n | n | n | n | n | 59.1
Cc1cccc(-c2nn(-c3ccccc3)cc2C(=O)N(C)CC(=O)Nc2ccc(N3CCOCC3)cc2)c1 | n | x | n | n | n | x | x
O=C(NCc1ccc2c(c1)OCO2)c1cc(-c2ccccc2)c(N2CCOCC2)s1 | n | x | n | n | n | x | x
Cc1cccc(NC(=O)NC2CCCc3ccccc32)c1 (stereo unspecified) | n | x | 2.69 | n | n | x | n
Oc1ccc(-c2csc(-c3ccccc3)n2)cc1O | n | n | n | n | n | n | x
COC(=O)c1ccc(NC(=O)Nc2cccc(F)c2)cc1 | n | n | 2.6 | n | n | n | n
SMILES | mIAP block | bIAP activator | mIAP activ | hIAP block | hIAP act | bIAP inh | mIAP inh confirm
Cc1ccccc1NC(=O)NCC1CCN(c2ccc(S(=O)(=O)N3CCOCC3)cc2)CC1 | n | x | n | n | n | x | x
Cc1ccc(NC2=C(CC(=O)O)C(c3ccccc3)N(c3ccc(C)cc3)C2=O)cc1 (stereo unspecified) | n | n | n | n | n | n | x
Cc1ccc(SCc2nc3ccccc3n2CC(=O)Nc2ccc(Cl)cc2)cc1 | n | n | 2.7 | n | n | n | n
COc1ccc(CNC(=O)c2cc(-c3ccccc3O)n[nH]2)cc1 | n | n | n | n | n | n | x
O=C(Nn1c(=O)[nH]c2ccccc2c1=O)c1ccco1 | n | n | n | n | n | n | x
Cc1cc(C)cc(NC(=O)Cn2c(-c3ccccc3Cl)nc3ccccc32)c1 | n | n | 2.8 | n | n | n | n
CC(=O)c1ccc(N2CCN(CC(=O)NC(=O)NCc3ccccc3)CC2)cc1 | n | x | n | n | n | x | x
O=C(CCNS(=O)(=O)c1ccc2[nH]c(=O)oc2c1)Nc1ccccc1 | 41.1 | x | n | n | n | x | 54.5
CCCCc1nnc(NC(=O)C(C)Sc2nc(N)cc(=O)[nH]2)s1 (stereo unspecified) | n | n | n | n | n | n | x
Cc1ccccc1C(N)c1ccncc1 (stereo unspecified) | n | x | n | n | n | x | x
CCOc1ccc(CCNC(=O)c2cc(-c3ccccc3)c(N3CCOCC3)s2)cc1 | n | x | 3.2 | n | n | x | n
Cn1c(CNc2ccc(Cl)cc2)nc2ccccc21 | n | n | n | n | n | n | x
S=c1[nH]nc(-c2cc(-c3ccccc3)n[nH]2)n1/N=C/C=C/c1ccco1 | 48 | x | n | n | n | x | 47
COC(=O)CCNC(=O)c1nn(Cc2ccccc2)c(=O)c2ccccc12 | n | x | n | n | n | x | x
COc1ccc(NC(=O)CCN2CCN(S(=O)(=O)c3ccc(Br)cc3)CC2)cc1 | n | x | n | n | n | x | x
C#CCOCCOCCOCCNc1nc(N2CCN(C(=O)CCCCCCCCCCNC(=O)[C@H]([C@@H](C)CC)n3cc(CCCCN=C(N)N)nn3)CC2)nc(N2CCN(C(=O)CCCCCCCCCCNC(=O)[C@H](CCCCN)n3cc(C[C@@H](C)CC)nn3)CC2)n1 | n | x | 4 | n | n | x | n
O=C(Cn1c(-c2ccccc2Cl)nc2ccccc21)Nc1cccc(Cl)c1 | n | n | 2.8 | n | n | n | n
CCOc1ccc(C2NC(=O)NC(C)=C2C(=O)OCc2ccccc2)cc1 (stereo unspecified) | n | x | n | n | n | x | x
Cc1ccc(NC(=S)NC(=O)/C=C/c2ccco2)c(O)c1 | 47 | n | n | n | n | n | 54
Cc1cc(/C=C2\SC(=S)NC2=O)c(C)n1C | 59.4 | n | n | n | n | n | 62.2
COc1cc(/C=C/C(=O)CC(=O)/C=C/c2ccc(O)c(OC)c2)ccc1O | 57.9 | n | n | x | x | n | 49.4
COc1ccc(-n2nc(C(=O)NCC(=O)N3CCC(C)CC3)c3ccccc3c2=O)cc1Cl | n | x | n | n | n | x | x
Cc1ccc(NC(=O)CN(C)S(=O)(=O)c2ccc3[nH]c(=O)oc3c2)c(C)c1 | 63 | x | n | n | n | x | 88
O=C(N/N=C/c1ccc(Cl)cc1)Nc1ccccc1 | n | n | n | n | n | n | x
CN(CC(=O)Nc1cccc(F)c1)C(=O)c1ccccc1OCC(=O)Nc1cccc(C(F)(F)F)c1 | n | x | n | n | n | x | x
O=C(NN1C(=O)/C(=C/C=C/c2ccccc2)SC1=S)c1ccncc1 | n | n | n | n | n | n | x
